Converted amounts (≈) assume the structure as drawn.
What was measured:
Bacillus subtilis = assay: Inhibition of N-terminal LgBiT-fused Bacillus subtilis NusB expressed in Escherichia coli BL21(DE3)pLysS interaction with C- terminal SmBiT-fused Bacillus subtilis NusE expressed in Escherichia coli BL21(DE3)pLysS at 100 uM preincubated for 10 mins followed by NusE addition and measured after 10 mins by nano-glo luciferase assay relative to control
In short: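 NusB and NusE were mixed 1:1 at 1 µM in PBS, with compound at 100 µM. The read-out was percent inhibition of the NusB-NusE interaction.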

Enterococcus faecium = assay: Antimicrobial activity against Enterococcus faecium ATCC 19433 incubated for 20 hrs by microdilution method; type: functional; details: ATCC 19433, 20 h
In short: (§1)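 Broth microdilution MIC testing done following CLSI guidelines.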

Streptococcus pneumoniae = assay: Antimicrobial activity against Streptococcus pneumoniae ATCC 49619 incubated for 20 hrs by microdilution method; type: functional; details: ATCC 49619, 20 h; in short: as §1
Acinetobacter baumannii = assay: Antimicrobial activity against Acinetobacter baumannii ATCC 19606 incubated for 20 hrs by microdilution method; type: functional; details: ATCC 19606 = CIP 70.34 = JCM 6841, 20 h; in short: as §1
Pseudomonas aeruginosa = assay: Antimicrobial activity against Pseudomonas aeruginosa ATCC 27853 incubated for 20 hrs by microdilution method; type: functional; details: ATCC 27853, 20 h; in short: as §1
Staphylococcus aureus [1] = assay: microbe, parasite or virus in culture; details: ATCC 25923, 20 h
Staphylococcus aureus [2] = assay: microbe, parasite or virus in culture; details: ATCC 29213, 20 h
[3] = microbe, parasite or virus in culture; details: Enterobacter cloacae, ATCC 13047, 20 h
[4] = Cytotoxicity against human A549 cells assessed as reduction in cell viability after 48 to 72 hrs by MTT assay; type: cell-based
[5] = Cytotoxicity against human HaCaT cells assessed as reduction in cell viability after 48 to 72 hrs by MTT assay; type: cell-based
[6] = Therapeutic index, ratio of CC50 for human A549 cells to 1/2 times MIC for Staphylococcus aureus ATCC 25923; type: toxicity; details: read-out: TI
[7] = Therapeutic index, ratio of CC50 for human HaCaT cells to 1/2 times MIC for Staphylococcus aureus ATCC 25923; type: toxicity; details: read-out: TI
Staphylococcus aureus [8] = assay: Antimicrobial activity against Staphylococcus aureus ATCC BAA43 incubated for 20 hrs by microdilution method; type: functional; details: ATCC BAA43, 20 h
In short: (§2)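 MIC determined by microdilution following Clinical & Laboratory Standards Institute (CLSI) guidelines, read in µg/mL, against a panel of hospital- and community-acquired MRSA strains.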

[9] = system: Enterococcus casseliflavus; assay: Antimicrobial activity against Enterococcus casseliflavus ATCC 25788 incubated for 20 hrs by microdilution method; type: functional; details: ATCC 25788, 20 h; in short: as §1
[10] = system: Staphylococcus epidermidis; assay: Antimicrobial activity against Staphylococcus epidermidis ATCC 12228 incubated for 20 hrs by microdilution method; type: functional; details: ATCC 12228, 20 h; in short: as §1
[11] = Antimicrobial activity against Staphylococcus saprophyticus ATCC 15305 incubated for 20 hrs by microdilution method; type: functional, Staphylococcus saprophyticus subsp. saprophyticus; details: ATCC 15305, 20 h; in short: as §1
Streptococcus pyogenes = assay: Antimicrobial activity against Streptococcus pyogenes ATCC 19615 incubated for 20 hrs by microdilution method; type: functional; details: ATCC 19615, 20 h; in short: as §1
Streptococcus agalactiae = assay: Antimicrobial activity against Streptococcus agalactiae ATCC 12386 incubated for 20 hrs by microdilution method; type: functional; details: ATCC 12386, 20 h; in short: as §1
Staphylococcus aureus [12] = assay: Antimicrobial activity against Staphylococcus aureus ST239 incubated for 20 hrs by microdilution method; type: functional; details: CN79, 20 h; in short: as §2
Staphylococcus aureus [13] = assay: Antimicrobial activity against Staphylococcus aureus ATCC BAA44 incubated for 20 hrs by microdilution method; type: functional; details: ATCC BAA44, 20 h; in short: as §2
Staphylococcus aureus [14] = assay: Antimicrobial activity against Staphylococcus aureus HA W231 ST45 incubated for 20 hrs by microdilution method; type: functional; details: HA W231 ST45, 20 h; in short: as §2
Staphylococcus aureus [15] = assay: Antimicrobial activity against CA-methicillin-resistant Staphylococcus aureus W47 ST30 incubated for 20 hrs by microdilution method; type: functional; details: W47 ST30, 20 h; in short: as §2
Staphylococcus aureus [16] = assay: Antimicrobial activity against CA-methicillin-resistant Staphylococcus aureus W45 ST59 incubated for 20 hrs by microdilution method; details: W45 ST59, 20 h
Staphylococcus aureus [17] = assay: Antimicrobial activity against CA-methicillin-resistant Staphylococcus aureus W46 ST59 incubated for 20 hrs by microdilution method; details: W46 ST59, 20 h
Staphylococcus aureus [18] = assay: Antimicrobial activity against Staphylococcus aureus USA300/ST8 incubated for 20 hrs by microdilution method; details: USA300 ST8, 20 h
Staphylococcus aureus [19] = assay: Antimicrobial activity against Staphylococcus aureus ST22 11B086169 incubated for 20 hrs by microdilution method; type: functional; details: ST22 11B086169, 20 h; in short: as §2
Staphylococcus aureus [20] = assay: Antimicrobial activity against CA-methicillin-resistant Staphylococcus aureus W4 ST338 incubated for 20 hrs by microdilution method; type: functional; details: W4 ST338, 20 h; in short: as §2
Staphylococcus aureus [21] = assay: Antimicrobial activity against CA-methicillin-resistant Staphylococcus aureus W48 ST217 incubated for 20 hrs by microdilution method; details: W48 ST217, 20 h
Staphylococcus aureus [22] = assay: Antimicrobial activity against Staphylococcus aureus HA W235 ST5 incubated for 20 hrs by microdilution method; type: functional; details: HA W235 ST5, 20 h; in short: as §2

Row | Compound | inhibition (Bacillus subtilis) [%] | MIC (Enterococcus faecium) [µg/mL] | MIC (Streptococcus pneumoniae) [µg/mL] | MIC (Acinetobacter baumannii) [µg/mL] | MIC (Pseudomonas aeruginosa) [µg/mL] | MIC (Staphylococcus aureus [1]) [µg/mL] | MIC (Staphylococcus aureus [2]) [µg/mL] | MIC [3] [µg/mL] | other results
1 | O=[N+]([O-])c1ccc(O)c(/C=N/C2CCCCC2)c1 | 68.3 | > 256 | 16 (≈ 64.4 µM) | 256 (≈ 1030 µM) | > 256 | 4 (≈ 16.1 µM) | 8 (≈ 32.2 µM) | > 256 | –
2 | O=[N+]([O-])c1ccc(O)c(/C=N/c2ccccc2Cl)c1 | 45.7 | > 256 | 64 (≈ 231 µM) | 256 (≈ 925 µM) | > 256 | 2 (≈ 7.23 µM) | 16 (≈ 57.8 µM) | > 256 | CC50 [4]: 432 µM; CC50 [5]: 347 µM; selectivity ratio [6]: 119; selectivity ratio [7]: 96
3 | O=[N+]([O-])c1ccc(O)c(/C=N/c2cccc(C(F)(F)F)c2)c1 | 56.2 | > 256 | 32 (≈ 103 µM) | 256 (≈ 825 µM) | > 256 | 16 (≈ 51.6 µM) | 64 (≈ 206 µM) | 256 (≈ 825 µM) | –
4 | O=[N+]([O-])c1ccc(O)c(/C=N/c2cccc(Cl)c2)c1 | 66.5 | > 256 | 64 (≈ 231 µM) | 256 (≈ 925 µM) | > 256 | 2 (≈ 7.23 µM) | 16 (≈ 57.8 µM) | > 256 | CC50 [4]: 274 µM; CC50 [5]: 250 µM; selectivity ratio [6]: 76; selectivity ratio [7]: 69
5 | C#Cc1cccc(NCc2cc(OC)ccc2O)c1 | 58.3 | 64 (≈ 253 µM) | 8 (≈ 31.6 µM) | > 256 | > 256 | 64 (≈ 253 µM) | 32 (≈ 126 µM) | > 256 | –
6 | C#Cc1cccc(NCc2cc(C#N)ccc2O)c1 | 64.8 | 64 (≈ 258 µM) | 16 (≈ 64.4 µM) | > 256 | > 256 | 32 (≈ 129 µM) | 32 (≈ 129 µM) | > 256 | –
7 | C#Cc1cccc(NCc2cc(F)ccc2O)c1 | 61.8 | 32 (≈ 133 µM) | 16 (≈ 66.3 µM) | 128 (≈ 531 µM) | > 256 | 32 (≈ 133 µM) | 32 (≈ 133 µM) | > 256 | –
8 | C#Cc1cccc(/N=C/c2cc(O)ccc2[N+](=O)[O-])c1 | 52.2 | > 256 | > 256 | 256 (≈ 961 µM) | > 256 | 256 (≈ 961 µM) | 256 (≈ 961 µM) | > 256 | –
9 | O=[N+]([O-])c1ccc(O)c(CNc2ccccc2O)c1 | 81.5 | 256 (≈ 984 µM) | 64 (≈ 246 µM) | 128 (≈ 492 µM) | 256 (≈ 984 µM) | 16 (≈ 61.5 µM) | 32 (≈ 123 µM) | 256 (≈ 984 µM) | –
10 | O=C(O)c1cn(C2CC2)c2cc(N3CCNCC3)c(F)cc2c1=O [CIPROFLOXACIN] | – | 4 (≈ 12.1 µM) | – | 2 (≈ 6.04 µM) | – | 0.5 to 1 (≈ 1.51 to 3.02 µM) | 0.5 to 1 (≈ 1.51 to 3.02 µM) | – | MIC (Staphylococcus aureus [8]): 2 µg/mL (≈ 6.04 µM); MIC [9]: 4 µg/mL (≈ 12.1 µM); MIC [10]: 0.0625 µg/mL (≈ 0.189 µM); MIC [11]: 0.5 µg/mL (≈ 1.51 µM); MIC (Streptococcus pyogenes): 0.5 µg/mL (≈ 1.51 µM); MIC (Streptococcus agalactiae): 4 µg/mL (≈ 12.1 µM); MIC (Staphylococcus aureus [12]): 4 µg/mL (≈ 12.1 µM); MIC (Staphylococcus aureus [13]): 4 µg/mL (≈ 12.1 µM); MIC (Staphylococcus aureus [14]): 2 µg/mL (≈ 6.04 µM); MIC (Staphylococcus aureus [15]): 0.5 µg/mL (≈ 1.51 µM); MIC (Staphylococcus aureus [16]): 0.25 µg/mL (≈ 0.754 µM); MIC (Staphylococcus aureus [17]): 0.25 µg/mL (≈ 0.754 µM); MIC (Staphylococcus aureus [18]): 4 µg/mL (≈ 12.1 µM); MIC (Staphylococcus aureus [19]): 4 µg/mL (≈ 12.1 µM); MIC (Staphylococcus aureus [20]): 0.5 µg/mL (≈ 1.51 µM); MIC (Staphylococcus aureus [21]): 4 µg/mL (≈ 12.1 µM); MIC (Staphylococcus aureus [22]): 4 µg/mL (≈ 12.1 µM)

Source: ChEMBL document CHEMBL4364256, “Design, synthesis and biological evaluation of antimicrobial diarylimine and -amine compounds targeting the interaction between the bacterial NusB and NusE proteins” (Eur J Med Chem, 2019)
